Shown are actives, neighbours in structure and some others; about 2.5% of the full set was active somewhere.
Tb hexokinase = blocks Trypanosoma brucei hexokinase 1 activity | recombinant TbHK1, G6PDH-coupled NADH A340 | inhibition, % at 10 µM | 220,000 compounds, 0.11% hits | AID 1430;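 active = inhibition of 50% or more in the single-dose primary screen; inactive = inhibition below 50%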
HKDC1 inh = HKDC1 (human) hexokinase inhibition; Q2TB90; recombinant HKDC1, G6PDH/diaphorase resazurin coupled fluorescence; inhibition, % at 20 µM; 340,000 compounds, 0.16% hits; AID 493160;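 active = inhibition above about 35% when tested at 20 µM, limit read from the data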
Target sequence (Q2TB90 whole entry, looked up): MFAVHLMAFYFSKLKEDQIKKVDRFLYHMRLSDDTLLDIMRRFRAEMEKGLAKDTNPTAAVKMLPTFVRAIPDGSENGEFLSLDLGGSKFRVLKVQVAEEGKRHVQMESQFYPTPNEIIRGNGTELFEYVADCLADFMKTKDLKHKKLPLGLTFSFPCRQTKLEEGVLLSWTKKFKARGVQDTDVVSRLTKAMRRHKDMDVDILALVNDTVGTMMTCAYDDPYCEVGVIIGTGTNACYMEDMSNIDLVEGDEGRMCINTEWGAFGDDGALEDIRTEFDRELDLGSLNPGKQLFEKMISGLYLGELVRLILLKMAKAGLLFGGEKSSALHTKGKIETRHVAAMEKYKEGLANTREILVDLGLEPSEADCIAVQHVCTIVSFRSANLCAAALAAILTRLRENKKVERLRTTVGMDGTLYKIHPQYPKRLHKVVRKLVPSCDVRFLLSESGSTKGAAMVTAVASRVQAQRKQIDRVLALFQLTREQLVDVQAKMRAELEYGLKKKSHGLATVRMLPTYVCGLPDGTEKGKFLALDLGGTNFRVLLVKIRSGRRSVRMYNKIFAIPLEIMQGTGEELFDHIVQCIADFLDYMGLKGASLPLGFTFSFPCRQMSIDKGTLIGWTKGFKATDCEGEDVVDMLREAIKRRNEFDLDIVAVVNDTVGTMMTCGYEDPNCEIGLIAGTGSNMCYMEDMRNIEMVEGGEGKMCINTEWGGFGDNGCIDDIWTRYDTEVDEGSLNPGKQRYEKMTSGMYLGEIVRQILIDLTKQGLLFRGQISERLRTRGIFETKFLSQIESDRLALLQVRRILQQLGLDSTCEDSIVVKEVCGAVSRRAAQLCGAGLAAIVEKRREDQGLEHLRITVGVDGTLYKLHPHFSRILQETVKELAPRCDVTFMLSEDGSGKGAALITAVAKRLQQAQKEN
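Assay system – recombinant HKDC1 (HK5) hexokinase enzyme, produced in-house · Input – HKDC1 at 5 µg/mL · Reagent – glucose plus 1 mM ATP as hexokinase substrates · Timing – 90 min reaction incubation at room temperature, dark · Measured by – G6PDH/diaphorase-coupled fluorescence, 1 mM NADP, 100 µM resazurin, 525/613 nm · Benchmarks – DMSO-enzyme wells negative, buffer-substituted wells positive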
PfG6PD inh = PfG6PD (Plasmodium falciparum) enzyme inhibition; inhibition, % at 20 µM; 350,000 compounds, 0.78% hits; PfGluPho enzyme, NADPH resazurin-diaphorase fluorescence;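 active = inhibition reaching at least a set limit at 20 µM in the primary screen, cut at about 59% in these data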
EP2 antag = inhibitors of human EP2 prostaglandin E2 receptor; C6 glioma cells expressing human EP2, cAMP TR-FRET; cells stimulated with saturating PGE2; inhibition, % at 25 µM; P43116; 260,000 compounds, 0.52% hits;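 active = percent inhibition above 40 after rounding to a whole number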;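 also: rat C6 glioma host cells with rolipram phosphodiesterase inhibitor present; the protocol text gives 20 µM as final concentration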
PHOSPHO1 inh = PHOSPHO1 (human) inhibition | Q8TCT1 | recombinant PHOSPHO1, absorbance phosphatase assay | inhibition, % at 13.3 µM | 290,000 compounds, 1.1% hits; in the data active = inhibition above about 60%
EP2 mod = modulates human prostaglandin E2 receptor EP2 signaling; P43116; EP2-expressing cells, cAMP HTRF FRET, PGE2 co-stimulation; induction, % at 25 µM; 260,000 compounds, 0.83% hits;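 active = compounds whose cAMP rise, as percent of the full-agonist control response, exceeds 60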;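 also: rat C6 glioma line stably carrying human EP2 under a CMV promoter; the protocol text gives 20 µM as final concentration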
EP2 confirm = EP2 receptor cAMP induction, counter-screens negative; calls only at 20 µM (by protocol); 1,300 compounds, 47% hits; shares compounds with EP2 mod; C6 glioma EP2 cells, cAMP HTRF induction; plus low (about EC15) PGE2 agonist;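 active = cAMP induction above 50% in the main assay while under 30% in all four parallel counter assays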;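 also: rat C6 glioma cells stably expressing human EP2 receptor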
Large screens that a line does not name were inactive (follow-up assays come after a bar, where shown); ! = not active in a repeat.

OCCCNc1nc(-c2ccc(Cl)cc2)nnc1-c1ccc(Br)cc1	EP2 mod 77 | EP2 confirm active
c1ccc(-c2n[nH]nc2-c2ccccc2)cc1	EP2 mod 66 | EP2 confirm active
Cc1ccc2cc(CN(Cc3nnnn3C3CCCCC3)CC3CCCO3)c(=O)[nH]c2c1C (stereo not given)	none (no result: Tb hexokinase, HKDC1 inh, PfG6PD inh, PHOSPHO1 inh)
C=CCn1c(=O)c2c3c(sc2n2c(Nc4ccccc4)nnc12)CCCC3	none
Cc1scc(-c2n[nH]c(=S)n2Cc2ccccc2)c1C	none | EP2 confirm inactive
C=CCNc1nc(SC)nc2ccsc12	none
CCc1c(-c2n[nH]c(=S)n2Cc2ccccc2)csc1C	none | EP2 confirm inactive
O=P(c1ccccc1)(c1ccccc1)c1nc(-c2ccccc2)oc1NCc1ccccc1	EP2 mod 94 | EP2 confirm active
CCCCOP(=O)(OCCCC)C(Nc1ccccc1)c1ccc2c(c1)OCO2 (stereo not given)	EP2 mod 70 | EP2 confirm inactive
C=CCSc1nc(N(CC)CC)c2sccc2n1	EP2 mod 67 | EP2 confirm inactive
Oc1ccc(-c2csc(-c3cccnc3)n2)c(O)c1	none
CC(CN(CCN(C)C)Cc1ccncc1)c1ccccc1 (stereo not given)	none (no result: Tb hexokinase, HKDC1 inh, PfG6PD inh, PHOSPHO1 inh)
C1=C(c2ccccc2)Nc2ccccc2N=C1c1ccccc1	EP2 mod 66 | EP2 confirm active
COc1ccc2[nH]c(=O)c(C(c3nnnn3CCc3ccccc3)N3CCC(C)CC3)cc2c1 (stereo not given)	none (no result: Tb hexokinase, HKDC1 inh, PfG6PD inh, PHOSPHO1 inh)
Cn1c(=O)[nH]c(=O)c2c1nc(CN1CCN(c3cccc(Cl)c3)CC1)n2Cc1ccccc1Cl	EP2 mod 69.2 | EP2 confirm inactive
O=C(CSc1nnc(-c2ccc(Cl)cc2)n1Cc1ccco1)c1cccs1	EP2 mod 70.1 | EP2 confirm active
NC(=O)CN1C(=O)N2CCN=C2c2ccccc21	none (no result: Tb hexokinase, HKDC1 inh, PfG6PD inh, PHOSPHO1 inh)
CC(=O)Nc1sc2c(c1C(c1ccccn1)N1CCCC1)CCCC2 (stereo not given)	none
COc1ccc(-c2cc3nccc(C4CCCN(C(=O)OC(C)(C)C)C4)n3n2)cc1OC (stereo not given)	none (no result: Tb hexokinase, HKDC1 inh, PfG6PD inh, EP2 antag, PHOSPHO1 inh)
CCOC(=O)COc1cc(Br)c(/C=N/Nc2ccccc2)cc1OC	EP2 mod 68 (no result: EP2 antag) | EP2 confirm inactive
CCCn1c(SCC(=O)c2ccc(C)cc2)nnc1-c1ccco1	none (no result: Tb hexokinase, HKDC1 inh, PfG6PD inh, PHOSPHO1 inh)
CCN1/C(=C/C=C/c2sc3ccccc3[n+]2CC)Sc2ccccc21	none (no result: Tb hexokinase, EP2 antag, PHOSPHO1 inh, EP2 mod)
COc1ccc(C(=O)Nc2nnc(S(=O)(=O)N3CCC(C)CC3)s2)cc1OC	none (no result: Tb hexokinase, EP2 antag, EP2 mod)
CCn1cnc2cc(NC(=O)c3ccco3)ccc21	none
Clc1ccccc1Cn1c(/C=C/c2ccco2)nc2ccccc21	EP2 mod 70.6 | EP2 confirm inactive
CCNC(=O)C(=O)Nc1cc2c3c(c1)CCN3C(=O)CC2	none (no result: Tb hexokinase, EP2 antag, EP2 mod)
S=c1[nH]nc(-c2ccc3ccccc3n2)n1Cc1ccccc1	EP2 mod 74 | EP2 confirm inactive
CCOP(=O)(OCC)c1nc(-c2ccc(F)cc2)oc1NCc1ccccc1	EP2 mod 72 | EP2 confirm active
COc1ccc([C@@H]2CN(C(=O)c3ccc(=O)[nH]n3)C[C@H]2C(=O)O)cc1	none (no result: Tb hexokinase, HKDC1 inh, PfG6PD inh, PHOSPHO1 inh)
CC(C)n1c2ccccc2c2nc3ccccc3nc21	none | EP2 confirm active
CC(C)(C)n1nnnc1C(c1ccncc1)N(Cc1ccccc1)Cc1ccco1 (stereo not given)	EP2 mod 71 | EP2 confirm inactive
CC1CCc2c(sc3ncnc(SCC(=O)N4CCCC4)c23)C1 (stereo not given)	none (no result: Tb hexokinase, HKDC1 inh, PfG6PD inh, PHOSPHO1 inh)
Cc1ccc2nc(-c3ccncc3)cc(-c3ccccc3)c2c1	EP2 mod 92 | EP2 confirm active
C=CCn1c(=O)c2c3c(sc2n2c(Nc4ccc(OC)cc4)nnc12)CCCC3	EP2 mod 74.9 | EP2 confirm active
C=CCSc1nc2ccccc2n1S(=O)(=O)c1ccc(Cl)cc1	EP2 mod 75 (no result: PHOSPHO1 inh) | EP2 confirm inactive
COc1ccc2ccc(=O)oc2c1CC=C(C)C	EP2 mod 67! | EP2 confirm active
